From PubChem BioAssay AID624174 (Southern Research Specialized Biocontainment Screening …, 2012)
Activity calls are given as the source filed them.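 Rule for the calls: active = inhibition of 30% or more at any tested concentration; inactive = the rest.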

What follows are molecules tested against Aspartyl aminopeptidase (Homo sapiens) (UniProt Q9ULA0) (assay: inhibition of human aspartyl aminopeptidase – biochemical, QFRET, H-Glu-NHMec substrate, set 3, selectivity assay for PFM18AAP inhibitor project, dose response (AID 624174)). Conditions: purified recombinant hM18AAP, H-Glu-NHMec fluorescence.
Method in brief: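 Controls: wells lacking enzyme as background control; assay system: purified recombinant hM18AAP enzyme; quantity: 5 µg/mL enzyme; times: 90 min reaction, room temperature; compound: 10-point twofold series, 100 down to 0.2 µM; detection: NHMec fluorescence at 370/460 nm; evaluation: % inhibition and IC50 from logistic fit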

Structure (SMILES) | IC50 [µM]
CC(Cc1ccc(O)c(O)c1)Nc1ccnc2ccccc12 (centres undefined) | 14.4
Oc1ccc(C2CCN(c3ccnc4ccccc34)C2)cc1O (centres undefined) | 5.59
CN(CCc1ccc(O)c(O)c1)c1ccnc2c(F)cccc12 | 7.92
Oc1ccc(C2CCN(c3ccnc4ccccc34)CC2)cc1O | 4.68
Cc1cccc2c(NCCc3ccc(O)c(O)c3)ccnc12 | 12.7
CN(CCc1ccc(O)c(O)c1)c1ncnc2ccccc12 | 6.74
Oc1ccc(C2CCCN(c3ccnc4ccccc34)C2)cc1O (centres undefined) | 5.59
Cc1cc(N(C)CCc2ccc(O)c(O)c2)c2ccccc2n1 | 9.75
CN(CCCc1ccc(O)c(O)c1)c1ccnc2ccccc12 | 9.65
CN(CCc1ccc(O)c(O)c1)c1ccnc2cc(Cl)ccc12 | 7.67
Oc1ccc(CCNc2ccnc3c(F)cccc23)cc1O | 8.36
Cc1cccc2c(N(C)CCc3ccc(O)c(O)c3)ccnc12 | 10.5

Continued, values first:

IC50 [µM] | Structure (SMILES)
13.6 | Oc1ccc(CCNc2ccnc3cc(Cl)ccc23)cc1O
11.6 | Oc1cccc(CCNc2ccnc3ccccc23)c1O
9.5 | Oc1ccc(CCCNc2c3c(nc4ccccc24)CCCC3)cc1O
35 | CC(C)(CNc1ccnc2ccccc12)c1ccc(O)c(O)c1

Same assay, conditions: purified recombinant hM18AAP, H-Glu-NHMec fluorescence; at 100 µM (top of the series)

Structure (SMILES) | inhibition
COc1ccc(CCN(C)c2ccnc3c(C)cccc23)cc1OC | inactive
COc1cc(Br)c(CCNc2ccnc3ccccc23)cc1OC | inactive
COc1ccc(CCN(C)c2ccnc3cc(Cl)ccc23)cc1OC | inactive
COc1ccc(CCNc2ccnc3c(F)cccc23)cc1OC | inactive
CN(CCCc1ccc(O)c(O)c1)c1c2ccccc2nc2ccccc12 | inactive
COc1ccc(CCNc2ncnc3ccccc23)cc1OC | inactive
COc1cc(Br)c(CCNc2c3ccccc3nc3ccccc23)cc1OC | inactive
COc1ccc(CCN(C)c2cc(C)nc3ccccc23)cc1OC | inactive
Nc1c2ccccc2nc2ccccc12 | inactive
COc1ccc(CCNc2ccnc3c(C)cccc23)cc1OC | inactive
CCN(CCc1ccc(OC)c(OC)c1)c1c2ccccc2nc2ccccc12 | inactive
COc1ccc(CCCNc2c3c(nc4ccccc24)CCCC3)cc1OC | inactive
COc1ccc(CCN(C)c2ncnc3ccccc23)cc1OC | inactive
COc1ccc(CCNC(=O)c2cc(C)ccc2N)cc1OC | inactive
Clc1c2c(nc3ccccc13)CCCC2 | inactive
COc1ccc(CCN(C)c2ccnc3c(F)cccc23)cc1OC | inactive
COc1ccc(C2CCN(c3ccnc4ccccc34)CC2)cc1OC | inactive
COc1ccc(CCCN(C)c2c3ccccc3nc3ccccc23)cc1OC | inactive

The next lines start with the values.

inhibition | Structure (SMILES)
inactive | CCOc1ccc2nccc(NCCc3ccc(OC)c(OC)c3)c2c1
inactive | COc1cc(Br)c(CCNc2c3c(nc4ccccc24)CCCC3)cc1OC
inactive | CN(CCc1ccc(O)c(O)c1)c1c2ccccc2nc2ccccc12
inactive | CCN(CCc1ccc(O)c(O)c1)c1c2ccccc2nc2ccccc12
inactive | COc1ccc(CCNc2cc(C)nc3ccccc23)cc1OC
inactive | COc1ccc(C2CCN(c3ccnc4ccccc34)C2)cc1OC (centres undefined)
inactive | COc1ccc(CCNc2ccnc3cc(Cl)ccc23)cc1OC
inactive | COc1ccc(CCN(C)c2c3ccccc3nc3ccccc23)cc1OC
inactive | CCOc1ccc2nccc(N(C)CCc3ccc(OC)c(OC)c3)c2c1
inactive | COc1ccc(CCNc2c3c(nc4ccc(C)cc24)CCCC3)cc1OC
